A short description of series [1]: In vivo inhibition of HIF-PHD2 in C57BL/6 mouse assessed as serum erythropoietin level at 15 mg/kg, iv measured after 4 hrs. In kind it is functional. In a few lines: (§1)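 Mouse pharmacodynamic EPO assay (MoPED). Compound dosed iv; serum EPO measured 4 hr after dosing and reported in pg/mL. Minimum effective dose is the lowest dose giving EPO elevation.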
Series [2] can be described thus: In vivo inhibition of HIF-PHD2 in C57BL/6 mouse assessed as serum erythropoietin level at 50 mg/kg, iv measured after 4 hrs. The format is functional. In a few lines:
as §1

Series [3] in a line: In vivo inhibition of HIF-PHD2 in C57BL/6 mouse assessed as serum erythropoietin level at 5 mg/kg, iv measured after 4 hrs. The format is functional. In a few lines: as §1
The target in series [4] is Voltage-gated inwardly rectifying potassium channel KCNH2 (Homo sapiens, UniProt Q12809). As to the kind of experiment: Inhibition of human ERG.
Voltage-gated inwardly rectifying potassium channel KCNH2, sequence (Q12809 whole entry): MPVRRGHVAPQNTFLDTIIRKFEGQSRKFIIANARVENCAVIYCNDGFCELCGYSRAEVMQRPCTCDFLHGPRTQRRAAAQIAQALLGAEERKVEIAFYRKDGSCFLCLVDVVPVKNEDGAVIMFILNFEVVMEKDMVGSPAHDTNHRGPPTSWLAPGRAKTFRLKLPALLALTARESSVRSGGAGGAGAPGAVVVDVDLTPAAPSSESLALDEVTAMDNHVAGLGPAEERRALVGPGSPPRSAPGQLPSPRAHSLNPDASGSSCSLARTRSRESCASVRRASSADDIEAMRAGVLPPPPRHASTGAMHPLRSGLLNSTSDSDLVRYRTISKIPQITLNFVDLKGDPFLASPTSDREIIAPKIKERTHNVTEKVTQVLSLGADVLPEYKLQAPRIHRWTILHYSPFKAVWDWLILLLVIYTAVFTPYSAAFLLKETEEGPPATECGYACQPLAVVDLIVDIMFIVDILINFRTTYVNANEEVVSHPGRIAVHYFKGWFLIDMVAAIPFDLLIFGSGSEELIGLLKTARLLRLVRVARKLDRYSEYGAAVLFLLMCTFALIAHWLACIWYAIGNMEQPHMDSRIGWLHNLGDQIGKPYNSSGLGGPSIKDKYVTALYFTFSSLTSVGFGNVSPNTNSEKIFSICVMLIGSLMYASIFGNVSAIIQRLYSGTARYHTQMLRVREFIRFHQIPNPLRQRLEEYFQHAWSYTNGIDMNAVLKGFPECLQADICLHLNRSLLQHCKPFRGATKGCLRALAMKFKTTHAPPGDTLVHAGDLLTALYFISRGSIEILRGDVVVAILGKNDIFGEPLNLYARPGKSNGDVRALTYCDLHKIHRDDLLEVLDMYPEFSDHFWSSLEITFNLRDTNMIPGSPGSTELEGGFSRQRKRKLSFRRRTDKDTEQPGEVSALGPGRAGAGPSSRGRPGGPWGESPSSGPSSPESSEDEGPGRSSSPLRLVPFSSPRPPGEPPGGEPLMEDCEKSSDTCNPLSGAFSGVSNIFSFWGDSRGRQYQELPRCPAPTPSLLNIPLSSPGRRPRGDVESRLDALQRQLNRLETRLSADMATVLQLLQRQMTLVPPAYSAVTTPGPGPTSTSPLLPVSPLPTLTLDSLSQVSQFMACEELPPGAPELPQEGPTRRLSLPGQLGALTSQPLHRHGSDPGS
Series [5] in a line: Oral bioavailability in rat at 2 mg/kg. In kind it is ADME, organism-based. To be noted: in vivo.
The nature of series [6]: In vivo inhibition of HIF-PHD2 in C57BL/6 mouse assessed as serum erythropoietin level at 100 mg/kg, iv measured after 4 hrs. In kind it is functional. In a few lines:
as §1

Series [7] can be described thus: Half life in rat at 2 mg/kg, po or 1 mg/kg, iv. The format is ADME, organism-based. To be noted: in vivo.
The nature of series [8]: Half life in dog at 1 mg/kg, po or 0.5 mg/kg, iv. The conditions noted are these: in vivo. The format is ADME, organism-based, Canis lupus familiaris. In a few lines: (§2)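 Single-dose PK at 1 mg/kg po and 0.5 mg/kg iv. Mouse clearance is from blood; dog and rhesus clearance is from plasma. Mouse vehicle, both routes: DMSO:PEG400:water (5:40:55, v/v/v). Dog and monkey iv vehicle: PEG200:12%HPCD:water (30:12:58 v/v/v). Dog and monkey po vehicle: Imwitor:Tween (1:1 w/w).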

The target of series [9] is T1, Egl nine homolog 1 (Homo sapiens, UniProt Q9GZT9). As to the kind of experiment: Inhibition of HIF-PHD2 (unknown origin).
T1 sequence (Q9GZT9 whole entry): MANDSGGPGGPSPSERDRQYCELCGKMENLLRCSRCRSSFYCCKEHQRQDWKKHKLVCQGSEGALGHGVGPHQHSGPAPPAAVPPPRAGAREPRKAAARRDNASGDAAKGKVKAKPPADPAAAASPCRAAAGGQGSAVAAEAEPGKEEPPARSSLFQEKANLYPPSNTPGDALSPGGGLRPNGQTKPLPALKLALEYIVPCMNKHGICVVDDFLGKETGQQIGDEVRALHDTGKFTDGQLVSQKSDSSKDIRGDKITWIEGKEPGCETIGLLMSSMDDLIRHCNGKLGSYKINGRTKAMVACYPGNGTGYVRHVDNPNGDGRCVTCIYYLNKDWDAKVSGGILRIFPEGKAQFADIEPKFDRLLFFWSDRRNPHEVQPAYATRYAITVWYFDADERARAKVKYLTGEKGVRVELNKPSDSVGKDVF
The nature of series [10]: Volume of distribution at steady state in rat at 2 mg/kg, po or 1 mg/kg, iv. The conditions noted are these: in vivo, read-out: Vdss. The format is ADME, organism-based.
The nature of series [11]: In vivo inhibition of HIF-PHD2 in iv dosed C57BL/6 mouse assessed as minimum effective dose causing increase in serum erythropoietin levels measured after 4 hrs. The format is functional. To be noted: C57BL/6, iv, read-out: MED. In a few lines: as §1
Series [12] is described as follows: Plasma clearance in rat at 2 mg/kg, po or 1 mg/kg, iv. In kind it is ADME, organism-based.
Series [13] in a line: Clearance in mouse at 2 mg/kg, po or 1 mg/kg, iv. In kind it is ADME, organism-based. To be noted: in vivo.
A short description of series [14]: Clearance in rat at 2 mg/kg, po or 1 mg/kg, iv. In kind it is ADME, organism-based. The conditions noted are these: in vivo.
Series [15] can be described thus: Cmax in dog at 1 mg/kg, po or 0.5 mg/kg, iv. In kind it is ADME, organism-based, Canis lupus familiaris. Set-up: dose 1 mg/kg. To be noted: in vivo. In a few lines:
as §2

A short description of series [16]: Protein binding in dog plasma assessed as unbound fraction at 1 mg/kg, po or 0.5 mg/kg, iv. The conditions noted are these: read-out: PPB. The format is ADME, organism-based, Canis lupus familiaris.
A short description of series [17]: Cmax in rhesus monkey at 1 mg/kg, po or 0.5 mg/kg, iv. The format is ADME, organism-based, Macaca mulatta. Set-up: dose 1 mg/kg. The conditions noted are these: in vivo. In a few lines: as §2
Series [18] is described as follows: Protein binding in rat plasma assessed as unbound fraction at 2 mg/kg, po or 1 mg/kg, iv. The format is ADME, organism-based. The conditions noted are these: read-out: PPB.
The nature of series [19]: Cmax in rat at 2 mg/kg, po or 1 mg/kg, iv. The format is ADME, organism-based. The conditions noted are these: in vivo. Set-up: dose 2 mg/kg.
The nature of series [20]: Volume of distribution at steady state in mouse at 2 mg/kg, po or 1 mg/kg, iv. The format is ADME, organism-based. To be noted: in vivo, read-out: Vdss.
Series [21] is described as follows: Half life in mouse at 2 mg/kg, po or 1 mg/kg, iv. In kind it is ADME, organism-based. The conditions noted are these: in vivo.
Series [22] is described as follows: Cmax in mouse at 2 mg/kg, po or 1 mg/kg, iv. Set-up: dose 2 mg/kg. The conditions noted are these: in vivo. The format is ADME, organism-based.
Series [23] in a line: Oral bioavailability in mouse at 2 mg/kg. The format is ADME, organism-based. The conditions noted are these: in vivo.
Series [24] in a line: Protein binding in mouse plasma assessed as unbound fraction at 2 mg/kg, po or 1 mg/kg, iv. In kind it is ADME, organism-based. The conditions noted are these: read-out: PPB.
Series [25] can be described thus: Volume of distribution at steady state in dog at 1 mg/kg, po or 0.5 mg/kg, iv. In kind it is ADME, organism-based, Canis lupus familiaris. To be noted: in vivo, read-out: Vdss. An outline of the steps: (§3)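 Dog and rhesus monkey dosed 1 mg/kg po and 0.5 mg/kg iv. The iv vehicle was PEG200:12%HPCD:water (30:12:58 v/v/v); the po vehicle was Imwitor:Tween (1:1 w/w). Clearance was measured in plasma. Protein binding was measured in 100% serum.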

A short description of series [26]: Oral bioavailability in rhesus monkey at 1 mg/kg. To be noted: in vivo. The format is ADME, organism-based, Macaca mulatta. An outline of the steps: as §3
The nature of series [27]: Oral bioavailability in dog at 1 mg/kg. In kind it is ADME, organism-based, Canis lupus familiaris. The conditions noted are these: in vivo. In a few lines:
as §3

A short description of series [28]: Clearance in rhesus monkey at 1 mg/kg, po or 0.5 mg/kg, iv. The conditions noted are these: in vivo. In kind it is ADME, organism-based, Macaca mulatta. An outline of the steps: as §2
The nature of series [29]: Volume of distribution at steady state in rhesus monkey at 1 mg/kg, po or 0.5 mg/kg, iv. In kind it is ADME, organism-based, Macaca mulatta. To be noted: in vivo, read-out: Vdss. An outline of the steps:
as §3

Series [30] is described as follows: Half life in rhesus monkey at 1 mg/kg, po or 0.5 mg/kg, iv. The format is ADME, organism-based, Macaca mulatta. The conditions noted are these: in vivo. An outline of the steps:
as §2

Series [31] can be described thus: Clearance in dog at 1 mg/kg, po or 0.5 mg/kg, iv. In kind it is ADME, organism-based, Canis lupus familiaris. To be noted: in vivo. An outline of the steps: as §2
Series [32] in a line: Protein binding in rhesus monkey plasma assessed as unbound fraction at 1 mg/kg, po or 0.5 mg/kg, iv. In kind it is ADME, organism-based, Macaca mulatta. To be noted: read-out: PPB.
Series [33] deals with T1, Egl nine homolog 1. As to the kind of experiment: Inhibition of FLAG-tagged full-length HIF-PHD2 (unknown origin) expressed in baculovirus infected Sf9 cells using 2-oxoglutarate and HIF1alpha biotinyl-DLDLEMLAPYIPMDDDFQL as peptide substrates preincubated for 30 mins followed by substrate addition and measured after 2 hrs by LANCE assay.
Series [34] can be described thus: In vivo inhibition of HIF-PHD2 in C57BL/6 mouse assessed as serum erythropoietin level at 1.5 mg/kg, iv measured after 4 hrs. In kind it is functional. An outline of the steps: as §1

Structures are written as SMILES. A value given as a limit tells only on which side of the number the result lay.

Take `C[C@@H](NC(=O)c1cnc(-n2cccn2)nc1O)c1ccccc1`: in series [1], the Activity came out at 322 pg/mL.
In the case of `O=C(NCc1ccc(OC(F)(F)F)cc1)c1cnc(-n2cccn2)nc1O`, the Activity in series [2] is 8900 pg/mL; in [1] it was 180 pg/mL.
Turning to `O=C(NC(c1ccccc1)c1ccccc1)c1cnc(-c2cccnn2)nc1O`, the Activity in series [3] is 380 pg/mL; in series [1] it was 1600 pg/mL. The IC50 in series [4] was > 30000 nM.
As to `CC(C)(NC(=O)c1cnc(-c2cscn2)nc1O)c1ccccc1`, the bioavailability in series [5] turned out to be 61%. Besides, the Activity in series [6] worked out at 2100 pg/mL. Besides, the half-life in [7] is 2.9 h.
With `C[C@H](NC(=O)c1cnc(-n2cccn2)nc1O)c1ccccc1`, the Activity in series [3] was 690 pg/mL; in series [1], 10000 pg/mL.
Regarding `COc1ccc([C@H](C)NC(=O)c2cnc(-n3cccn3)nc2O)cc1`, in series [8], the half-life was 94 h. For the same compound, the Activity in [1] was determined as 5300 pg/mL.
In the case of `C[C@@H](NC(=O)c1cnc(-n2cccn2)nc1O)c1ccc(F)cc1`, the Activity in [1] amounted to 350 pg/mL.
Turning to `O=C(NCc1ccc(F)cc1)c1cnc(-c2ccccn2)nc1O`, the IC50 against Egl nine homolog 1 [9] is 110 nM; in series [4], > 30000 nM. Moreover, in series [10], the Vd turned out to be 0.35 L/kg. The compound also came in with a bioavailability in series [5] of 67%. Further, in series [6], the Activity amounted to 1200 pg/mL. For the same compound, the minimal effective dose in [11] amounted to 100 mg/kg. This compound also registered a clearance in series [12] of 2 mL/min/kg. Also, the half-life in series [7] was 3.3 h.
`CC(C)(NC(=O)c1cnc(-c2cc(C(=O)O)ccn2)nc1O)c1ccccc1`: the bioavailability in [5] was determined as 5%. Besides, the minimal effective dose in series [11] worked out at 15 mg/kg. In [7], the half-life is 0.23 h. Moreover, the Activity in [1] is 220 pg/mL.
In turn, `O=C(NCc1ccc(-c2ccccc2)cc1)c1cnc(-n2cccn2)nc1O` had a half-life in [8] of 143 h.
Regarding `CC(C)(NC(=O)c1cnc(-n2cccn2)nc1O)c1ccccc1`, the clearance in series [13] stood at 1 mL/min/kg; in [14], 0.2 mL/min/kg; in series [28], 0.001 mL/min/kg; in series [31] it was 0.004 mL/min/kg. Further, the Activity was determined as 460 pg/mL in [3], 24000 pg/mL in [2] and 5000 pg/mL in series [1]. In addition, the Cmax was found to be 11 µM in series [15], 22 µM in series [17], 49 µM in series [19] and 30 µM in series [22]. Also, the fraction unbound in series [16] is 0.027; in [18] it was 0.012; in series [24], 0.093; in series [32] it was 0.004. Also, the Vd in series [10] was 0.06 L/kg; in [20], 0.3 L/kg; in series [25], 0.1 L/kg; in series [29] it was 0.13 L/kg. The half-life in [21] is 3.7 h; in series [30], 95 h; in [8] it was > 100 h; in series [7], 4.2 h. Besides, the bioavailability in series [5] worked out at 99%; in series [23], 98%; in [26] it was 71%; in series [27], 61%.
For `O=C(NCc1ccc(Cl)cc1)c1cnc(-n2cccn2)nc1O`, the Activity in series [1] stood at 1100 pg/mL.
The same measure, in the same setting: the figure for `O=C(NC(c1ccccc1)c1ccccc1)c1cnc(-n2cccn2)nc1O` is 2900 pg/mL.
As to `CC(C)(NC(=O)c1cnc(-c2ccc(C(F)(F)F)cn2)nc1O)c1ccccc1`, at Egl nine homolog 1 [33], the IC50 is > 2700 nM.
As for `Cc1nc(-c2ncc(C(=O)NC(C)(C)c3ccccc3)c(O)n2)cs1`, the Activity in series [6] came out at 110 pg/mL.
In turn, `C[C@H](NC(=O)c1cnc(-n2cccn2)nc1O)c1ccc(F)cc1` had a half-life in series [8] of 60 h. Besides, in series [1], the Activity worked out at 16000 pg/mL.
Regarding `COc1ccc(C(NC(=O)c2cnc(-n3cccn3)nc2O)c2ccc(OC)cc2)cc1`, the Activity in series [3] is 740 pg/mL; in [34], 190 pg/mL; in series [1], 31000 pg/mL. Also, in series [11], the minimal effective dose is 1.5 mg/kg.
For the compound `CC(C)(NC(=O)c1cnc(-n2cc(C(=O)O)cn2)nc1O)c1ccccc1`, the bioavailability in series [5] was 3%. Moreover, the half-life in series [7] was 2.1 h. For the same compound, in [1], the Activity is 1900 pg/mL.

For the origin of these results see ChEMBL document CHEMBL4765235, “Discovery of N-[Bis(4-methoxyphenyl)methyl]-4-hydroxy-2-(pyridazin-3-yl)pyrimidine-5-carboxamide (MK-8617), an Orally Active Pan-Inhibitor of Hypoxia-Inducible Factor Prolyl Hydroxylase 1-3 (HIF PHD1-3) for the Treatment of Anemia” (J Med Chem, 2016).
